Measurements as given in ChEMBL document CHEMBL1154983, “Arylpiperazine-containing pyrrole 3-carboxamide derivatives targeting serotonin 5-HT(2A), 5-HT(2C), and the serotonin transporter as a potential antidepressant” (Bioorg Med Chem Lett, 2010).
Values belong to the compound of their own block, whether it stands above or below them. Calls of active or inactive are those of the source. The rule behind the calls is not given here.

Assays:
[1] = target: T1, 5-hydroxytryptamine receptor 2C (Homo sapiens, UniProt P28335); assay: Displacement of [3H]mesulergine from human recombinant 5-HT2C receptor expressed in CHO-K1 cells after 60 mins by rapid filtration assay; type: cell-based
T1 sequence (P28335 whole entry): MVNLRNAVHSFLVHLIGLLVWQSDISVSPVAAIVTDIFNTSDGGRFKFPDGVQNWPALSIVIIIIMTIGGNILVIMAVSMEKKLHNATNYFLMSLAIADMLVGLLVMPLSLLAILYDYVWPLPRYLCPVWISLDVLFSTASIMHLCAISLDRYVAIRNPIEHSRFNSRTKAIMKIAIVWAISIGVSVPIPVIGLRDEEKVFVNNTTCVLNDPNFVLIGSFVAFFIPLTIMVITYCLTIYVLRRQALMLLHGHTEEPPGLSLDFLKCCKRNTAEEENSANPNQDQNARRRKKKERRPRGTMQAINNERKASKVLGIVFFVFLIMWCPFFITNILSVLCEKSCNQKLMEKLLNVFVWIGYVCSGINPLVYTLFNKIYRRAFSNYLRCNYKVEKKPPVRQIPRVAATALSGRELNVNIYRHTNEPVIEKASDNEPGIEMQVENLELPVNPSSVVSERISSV
Outline: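 Frozen membranes were from CHO-K1 cells stably expressing human recombinant 5-HT2C, with 1.4 nM [3H]mesulergine. Buffer was 50 mM Tris–HCl pH 7.4, 4 mM CaCl2 and 0.1% ascorbic acid, with methiothepin for nonspecific binding. Incubation ran 60 min at 27 °C, stopped by rapid filtration through 0.5% PEI-presoaked glass-fibre filters.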

[2] = target: Sodium-dependent serotonin transporter (Homo sapiens, UniProt P31645); assay: Displacement of [3H]imipramine from human SERT expressed in HEK293 cells after 30 mins by rapid filtration assay; type: cell-based
Sodium-dependent serotonin transporter, sequence (P31645 whole entry): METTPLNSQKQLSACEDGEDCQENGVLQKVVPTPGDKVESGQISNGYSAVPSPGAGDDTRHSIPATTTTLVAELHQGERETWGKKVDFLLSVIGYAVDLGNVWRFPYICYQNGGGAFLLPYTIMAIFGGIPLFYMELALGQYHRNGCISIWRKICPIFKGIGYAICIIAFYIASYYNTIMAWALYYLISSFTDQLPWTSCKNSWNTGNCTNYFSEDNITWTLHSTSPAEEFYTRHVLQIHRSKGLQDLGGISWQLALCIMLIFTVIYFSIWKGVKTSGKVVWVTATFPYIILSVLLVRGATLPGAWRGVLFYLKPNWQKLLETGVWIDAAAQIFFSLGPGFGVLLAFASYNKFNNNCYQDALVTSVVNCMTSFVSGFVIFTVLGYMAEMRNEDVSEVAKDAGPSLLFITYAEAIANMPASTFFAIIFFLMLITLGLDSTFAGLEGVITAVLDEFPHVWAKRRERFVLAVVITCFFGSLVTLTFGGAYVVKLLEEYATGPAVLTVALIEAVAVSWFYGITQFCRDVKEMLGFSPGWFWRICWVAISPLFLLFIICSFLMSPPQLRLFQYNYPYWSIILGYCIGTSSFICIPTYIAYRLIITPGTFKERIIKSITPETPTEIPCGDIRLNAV
Outline: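 Frozen membranes were from HEK293 cells expressing human SERT, with 4 nM [3H]imipramine in 50 mM Tris–HCl pH 7.4, 120 mM NaCl and 5 mM KCl. Unlabelled imipramine defined nonspecific binding. Incubation ran 30 min at 27 °C, terminated by rapid filtration through 0.5% PEI-presoaked glass-fibre filters.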

[3] = target: 5-hydroxytryptamine receptor 2A (Homo sapiens, UniProt P28223); assay: Displacement of [3H]ketanserin from human recombinant 5-HT2A receptor expressed in CHO-K1 cells after 60 mins; type: cell-based
5-hydroxytryptamine receptor 2A, sequence (P28223 whole entry): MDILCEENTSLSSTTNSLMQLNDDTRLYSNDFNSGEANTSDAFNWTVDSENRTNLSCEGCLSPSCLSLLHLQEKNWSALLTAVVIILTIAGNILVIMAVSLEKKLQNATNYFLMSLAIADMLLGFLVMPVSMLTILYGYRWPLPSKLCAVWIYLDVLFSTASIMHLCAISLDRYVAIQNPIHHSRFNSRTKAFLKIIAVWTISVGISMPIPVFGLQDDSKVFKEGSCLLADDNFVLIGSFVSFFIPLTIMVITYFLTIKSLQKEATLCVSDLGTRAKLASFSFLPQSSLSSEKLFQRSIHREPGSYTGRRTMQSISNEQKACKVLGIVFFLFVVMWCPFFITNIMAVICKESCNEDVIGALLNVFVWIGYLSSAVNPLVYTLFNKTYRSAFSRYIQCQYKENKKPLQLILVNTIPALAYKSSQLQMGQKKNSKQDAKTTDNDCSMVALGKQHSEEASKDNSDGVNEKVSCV
Outline: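 Membranes were from CHO-K1 cells stably expressing 5-HT2A. Radioligand was at 1 nM, with mianserin defining nonspecific binding. Incubation ran 60 min at 27 °C in 50 mM Tris–HCl pH 7.4 with 4 mM CaCl2 and 0.1% ascorbic acid. Harvesting was by filtration through glass-fibre filters presoaked in 0.5% PEI.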

Mus musculus [4] = assay: Antidepressant activity in mouse assessed as decrease in duration of immobility at 50 mg/kg, po during final 5 mins of the 6 mins session by forced swimming test; type: functional, organism-based; parameters: dose 50 mg/kg
Outline: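 Mice swim for 10 min in a 25-cm glass cylinder (10 cm diameter) holding 15 cm of water at 23 ± 1 °C. They are retested 24 h later for 6 min. Compound is suspended in 3% Tween 80 and given orally 60 min before the test. Total immobility time (floating upright, only small head-keeping movements) is scored over the last 5 min. Means ± S.E.M.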

[5] = target: T2, 5-hydroxytryptamine receptor 1A (Homo sapiens, UniProt P08908); assay: Inhibition of 5HT1A receptor
T2 sequence (P08908 whole entry): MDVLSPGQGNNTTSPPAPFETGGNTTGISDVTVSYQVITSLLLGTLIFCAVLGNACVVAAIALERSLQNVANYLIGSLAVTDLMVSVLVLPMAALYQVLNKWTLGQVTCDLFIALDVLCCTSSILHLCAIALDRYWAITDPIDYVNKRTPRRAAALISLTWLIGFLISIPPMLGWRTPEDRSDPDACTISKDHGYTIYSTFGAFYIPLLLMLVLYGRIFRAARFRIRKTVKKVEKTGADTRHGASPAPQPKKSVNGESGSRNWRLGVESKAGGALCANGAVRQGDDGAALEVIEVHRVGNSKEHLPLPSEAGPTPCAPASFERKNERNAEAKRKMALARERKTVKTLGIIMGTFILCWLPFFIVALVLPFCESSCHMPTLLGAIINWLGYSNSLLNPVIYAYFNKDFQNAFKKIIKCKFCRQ

D(4) dopamine receptor = target: T3, D(4) dopamine receptor (Homo sapiens, UniProt P21917); assay: Inhibition of dopamine D4 receptor
T3 sequence (P21917 whole entry): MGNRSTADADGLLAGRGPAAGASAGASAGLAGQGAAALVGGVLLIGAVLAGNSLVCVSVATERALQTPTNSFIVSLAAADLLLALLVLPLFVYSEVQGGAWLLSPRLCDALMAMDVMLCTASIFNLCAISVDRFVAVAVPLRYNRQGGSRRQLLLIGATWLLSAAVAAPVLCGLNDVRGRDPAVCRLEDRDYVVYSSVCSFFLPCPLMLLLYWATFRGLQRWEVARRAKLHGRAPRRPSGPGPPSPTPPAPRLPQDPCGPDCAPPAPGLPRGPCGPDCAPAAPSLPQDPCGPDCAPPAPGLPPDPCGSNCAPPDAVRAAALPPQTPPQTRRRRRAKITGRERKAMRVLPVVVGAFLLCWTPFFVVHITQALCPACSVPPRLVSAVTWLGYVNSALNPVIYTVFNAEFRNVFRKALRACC

[6] = target: 5-hydroxytryptamine receptor 6 (Homo sapiens, UniProt P50406); assay: Inhibition of 5HT6 receptor
5-hydroxytryptamine receptor 6, sequence (P50406 whole entry): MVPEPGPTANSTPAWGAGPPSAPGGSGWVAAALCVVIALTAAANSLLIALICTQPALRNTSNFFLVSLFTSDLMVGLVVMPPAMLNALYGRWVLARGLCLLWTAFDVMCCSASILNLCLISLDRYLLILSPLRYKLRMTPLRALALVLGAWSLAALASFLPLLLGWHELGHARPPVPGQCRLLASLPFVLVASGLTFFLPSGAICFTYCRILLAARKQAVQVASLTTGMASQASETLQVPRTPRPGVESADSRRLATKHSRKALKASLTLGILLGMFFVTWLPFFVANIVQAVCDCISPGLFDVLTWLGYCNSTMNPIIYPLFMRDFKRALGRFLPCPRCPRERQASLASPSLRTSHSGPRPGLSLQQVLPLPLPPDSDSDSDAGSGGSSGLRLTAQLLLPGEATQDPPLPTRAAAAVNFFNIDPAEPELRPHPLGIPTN

Mus musculus [7] = assay: Antidepressant activity in mouse assessed as decrease in duration of immobility at 25 mg/kg, po during final 5 mins of the 6 mins session by forced swimming test; type: functional; parameters: scale not given: the % may be the effect or the level left
Outline: (§1)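 Mice swam 10 min in a 25-cm glass cylinder (10 cm diameter) holding 15 cm of water at 23 1 °C. Twenty-four hours later, drug was given po 60 min before retesting. Immobility (floating upright with only small movements keeping head above water) was totalled over the last 5 min of the 6-min test.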

Mus musculus [8] = assay: Antidepressant activity in mouse assessed as decrease in duration of immobility at 10 mg/kg, po during final 5 mins of the 6 mins session by forced swimming test; type: functional; parameters: scale not given: the % may be the effect or the level left; outline: as §1
[9] = target: 5-hydroxytryptamine receptor 7 (Homo sapiens, UniProt P34969); assay: Inhibition of 5HT7 receptor
5-hydroxytryptamine receptor 7, sequence (P34969 whole entry): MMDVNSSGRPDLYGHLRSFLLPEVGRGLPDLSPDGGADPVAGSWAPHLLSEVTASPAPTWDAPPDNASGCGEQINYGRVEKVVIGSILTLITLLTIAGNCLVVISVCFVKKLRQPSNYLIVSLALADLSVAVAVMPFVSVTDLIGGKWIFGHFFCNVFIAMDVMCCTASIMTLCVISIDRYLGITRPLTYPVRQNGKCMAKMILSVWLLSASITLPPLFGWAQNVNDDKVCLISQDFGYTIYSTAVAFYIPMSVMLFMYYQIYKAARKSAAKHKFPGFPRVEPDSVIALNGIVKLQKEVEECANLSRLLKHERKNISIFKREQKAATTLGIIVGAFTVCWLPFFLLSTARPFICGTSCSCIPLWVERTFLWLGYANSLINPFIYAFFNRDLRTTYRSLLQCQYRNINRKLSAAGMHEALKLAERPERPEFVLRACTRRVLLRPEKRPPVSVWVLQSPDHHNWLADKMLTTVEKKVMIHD

D(2) dopamine receptor = D(2) dopamine receptor (Homo sapiens, UniProt P14416); assay: Inhibition of dopamine D2 receptor
D(2) dopamine receptor, sequence (P14416 whole entry): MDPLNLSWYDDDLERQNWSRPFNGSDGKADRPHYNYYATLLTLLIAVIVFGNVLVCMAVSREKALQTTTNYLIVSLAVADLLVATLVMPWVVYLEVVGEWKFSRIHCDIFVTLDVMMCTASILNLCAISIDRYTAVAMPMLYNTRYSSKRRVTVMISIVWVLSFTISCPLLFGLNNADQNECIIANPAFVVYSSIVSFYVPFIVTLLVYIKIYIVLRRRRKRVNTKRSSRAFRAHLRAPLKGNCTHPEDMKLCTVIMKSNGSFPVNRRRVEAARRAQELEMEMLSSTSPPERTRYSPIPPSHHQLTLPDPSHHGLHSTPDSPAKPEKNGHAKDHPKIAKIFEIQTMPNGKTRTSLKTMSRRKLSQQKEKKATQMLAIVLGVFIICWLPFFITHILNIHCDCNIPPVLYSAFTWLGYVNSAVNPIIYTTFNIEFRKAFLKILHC

D(3) dopamine receptor = D(3) dopamine receptor (Homo sapiens, UniProt P35462); assay: Inhibition of dopamine D3 receptor
D(3) dopamine receptor, sequence (P35462 whole entry): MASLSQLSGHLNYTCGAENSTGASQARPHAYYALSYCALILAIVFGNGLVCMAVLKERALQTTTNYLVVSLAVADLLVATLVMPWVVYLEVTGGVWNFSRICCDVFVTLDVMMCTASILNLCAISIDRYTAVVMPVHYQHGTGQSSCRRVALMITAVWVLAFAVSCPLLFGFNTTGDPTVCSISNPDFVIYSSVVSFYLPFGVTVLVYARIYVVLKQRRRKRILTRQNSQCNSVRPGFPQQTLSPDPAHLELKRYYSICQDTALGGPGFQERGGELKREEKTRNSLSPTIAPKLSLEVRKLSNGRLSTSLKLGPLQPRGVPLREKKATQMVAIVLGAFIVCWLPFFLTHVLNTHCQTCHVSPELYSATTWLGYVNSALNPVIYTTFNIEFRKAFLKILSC

Mus musculus [10] = assay: Antidepressant activity in mouse assessed as decrease in duration of immobility at 100 mg/kg, po during final 5 mins of the 6 mins session by forced swimming test; type: functional; outline: as §1
Rattus norvegicus [11] = assay: Dose normalized AUC (0 to infinity) in rat at 1 mg/kg, iv; type: ADME, organism-based; parameters: dose 1 mg/kg, route intravenous; settings: in vivo
Outline: (§2)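 Rats dosed once with the HCl salt, either i.v. at 1 mg/kg (n = 2 or 3) or orally at 5 mg/kg (n = 3). Plasma and brain levels were followed to derive Cmax, Clast, Tmax, t1/2, AUC, dose-normalised AUC, oral bioavailability (F) and the brain/plasma ratio.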

Rattus norvegicus [12] = assay: AUC (0 to infinity) in rat at 1 mg/kg, iv; type: ADME, organism-based, Plasma; parameters: time infinity, dose 1 mg/kg, route intravenous; settings: in vivo; outline: as §2
Rattus norvegicus [13] = assay: Clast in rat at 5 mg/kg, po; type: ADME, organism-based; parameters: dose 5 mg/kg, route oral; settings: in vivo; outline: as §2
[14] = Half life in rat at 1 mg/kg, iv; type: ADME, organism-based; parameters: dose 1 mg/kg, route intravenous; settings: in vivo; outline: as §2
[15] = Cmax in rat brain; type: ADME, organism-based; outline: as §2
[16] = Cmax in rat at 1 mg/kg, iv; type: ADME, organism-based; parameters: dose 1 mg/kg, route intravenous; settings: in vivo; outline: as §2
Brain = assay: Clast in rat brain; type: ADME, tissue-based; settings: in vivo; outline: as §2
[17] = Tmax in rat at 5 mg/kg, po; type: ADME, organism-based; parameters: dose 5 mg/kg, route oral; settings: in vivo; outline: as §2
Plasma = assay: Clast in rat plasma; type: ADME, cell-free; outline: as §2
[18] = Half life in rat brain; type: ADME, tissue-based; outline: as §2
[19] = AUC in rat plasma; type: ADME, cell-free; outline: as §2
[20] = Tmax in rat plasma; type: ADME, cell-free; outline: as §2
[21] = Tmax in rat brain; type: ADME, tissue-based; outline: as §2
[22] = Half life in rat plasma; type: ADME, cell-free; outline: as §2
[23] = Elimination half life in rat at 5 mg/kg, po; type: ADME, organism-based; parameters: dose 5 mg/kg, route oral; settings: in vivo, read-out: beta t1/2 (converted); outline: as §2
Rattus norvegicus [24] = assay: Dose normalized AUCirlf in rat at 5 mg/kg, po; type: ADME, organism-based; parameters: dose 5 mg/kg, route oral; settings: in vivo; outline: as §2
Rattus norvegicus [25] = assay: Clast in rat at 1 mg/kg, iv; type: ADME, organism-based; parameters: dose 1 mg/kg, route intravenous; settings: in vivo; outline: as §2
[26] = Cmax in rat at 5 mg/kg, po; type: ADME, organism-based; parameters: dose 5 mg/kg, route oral; settings: in vivo; outline: as §2
[27] = Cmax in rat plasma; type: ADME, organism-based; outline: as §2
[28] = Ratio of drug level in brain to plasma in rat; type: ADME, cell-free; outline: as §2
[29] = AUC in rat brain; type: ADME, tissue-based; outline: as §2
Rattus norvegicus [30] = assay: Oral bioavailability in rat at 5 mg/kg; type: ADME, organism-based; settings: in vivo; outline: as §2

IC50 [1]: 448 nM
IC50 [2]: 110 nM
IC50 [3]: 441 nM
Structure (SMILES): Cc1c(C(=O)NCCCN2CCN(c3cccc(Cl)c3)CC2)cc(-c2ccccc2)n1N1CCCCC1

Structure (SMILES): CCn1c(-c2ccccc2)cc(C(=O)NCCCN2CCN(c3cccc(C)c3C)CC2)c1C
Activity (Mus musculus [4]): Active

IC50 [5]: 94 nM
IC50 (D(4) dopamine receptor): 645 nM
IC50 [6]: 1900 nM
IC50 [9]: 408 nM
IC50 (D(2) dopamine receptor): 3740 nM
IC50 (D(3) dopamine receptor): 1070 nM
Structure (SMILES): CCCn1c(-c2ccccc2)cc(C(=O)NCCCN2CCN(c3cccc(Cl)c3Cl)CC2)c1C
Activity (Mus musculus [7]): <50%
Activity (Mus musculus [8]): 80%

IC50 [1]: 417 nM
IC50 [2]: 92 nM
IC50 [3]: 133 nM
Structure (SMILES): Cc1cccc(N2CCN(CCCNC(=O)c3cc(-c4ccccc4)n(N4CCCCC4)c3C)CC2)c1C

Structure (SMILES): CCn1c(-c2ccccc2)cc(C(=O)NCCCN2CCN(c3cccc(Cl)c3)CC2)c1C
Activity (Mus musculus [10]): inactive

Structure (SMILES): Cc1[nH]c(-c2ccccc2)cc1C(=O)NCCCN1CCN(c2cccc(Cl)c2Cl)CC1 [listing 1 of 2 here]
Activity (Mus musculus [10]): Active
Activity (Mus musculus [8]): inactive

IC50 [5]: 117 nM
IC50 (D(4) dopamine receptor): 1840 nM
IC50 [6]: 1410 nM
IC50 [2]: 137 nM
IC50 [9]: 456 nM
IC50 (D(2) dopamine receptor): 1070 nM
IC50 (D(3) dopamine receptor): 334 nM
Structure (SMILES): Cc1[nH]c(-c2ccccc2)cc1C(=O)NCCCN1CCN(c2cccc(Cl)c2Cl)CC1 [listing 2 of 2 here]
Activity (Mus musculus [7]): <50%

IC50 [9]: 524 nM
Structure (SMILES): Cc1c(C(=O)NCCCN2CCN(c3cccc(Cl)c3Cl)CC2)cc(-c2ccccc2)n1-c1ccc(F)cc1

AUC/dose (Rattus norvegicus [11]): 20.945 µg·min/mL
AUC (Rattus norvegicus [12]): 20.945 µg·min/mL
Clast (Rattus norvegicus [13]): 1 ng/mL
half-life [14]: 1.76 h
Cmax [15]: 90 ng/mL
Cmax [16]: 690 ng/mL
Clast (Brain): 60 ng/mL
Tmax [17]: 1.17 h
Clast (Plasma): 100 ng/mL
half-life [18]: 3.42 h
AUC [19]: 538 ng·h/mL
Tmax [20]: 2 h
Tmax [21]: 2 h
half-life [22]: 1.97 h
half-life [23]: 2.52 h
AUC/dose (Rattus norvegicus [24]): 12.783 µg·min/mL
Clast (Rattus norvegicus [25]): 4 ng/mL
Cmax [26]: 245 ng/mL
Cmax [27]: 190 ng/mL
Kp [28]: 46
AUC [29]: 247 ng·h/mL
F (Rattus norvegicus [30]): 61.03%
Structure (SMILES): Cc1[nH]c(-c2ccccc2)cc1C(=O)NCCCN1CCN(c2cccc(Cl)c2Cl)CC1.Cl
